pIC50, pKi: −log10 of the molar value. Activity calls are given as the source filed them. No cut-off for these calls is given here.
What was measured:
R2 [1] = assay: Cytotoxicity against PCFT-null Chinese hamster R2 cells assessed as cell growth inhibition after 96 hrs by CellTiter-Blue assay; type: cell-based, Cricetulus griseus; conditions: R2, 96 h
[2] = molecular target: T1, Trifunctional purine biosynthetic protein adenosine-3 (Homo sapiens, UniProt P22102); assay: Inhibition of GARFTase in human KB cells expressing FRalpha/PCFT/RFC assessed as incorporation of [14C(U)]-glycine into [14C]-formyl GAR preincubated for 1 hr followed by azaserine, L-glutamine, 14C(U)]-glycine addition measured after 16 hrs; type: cell-based
T1 sequence (P22102 whole entry): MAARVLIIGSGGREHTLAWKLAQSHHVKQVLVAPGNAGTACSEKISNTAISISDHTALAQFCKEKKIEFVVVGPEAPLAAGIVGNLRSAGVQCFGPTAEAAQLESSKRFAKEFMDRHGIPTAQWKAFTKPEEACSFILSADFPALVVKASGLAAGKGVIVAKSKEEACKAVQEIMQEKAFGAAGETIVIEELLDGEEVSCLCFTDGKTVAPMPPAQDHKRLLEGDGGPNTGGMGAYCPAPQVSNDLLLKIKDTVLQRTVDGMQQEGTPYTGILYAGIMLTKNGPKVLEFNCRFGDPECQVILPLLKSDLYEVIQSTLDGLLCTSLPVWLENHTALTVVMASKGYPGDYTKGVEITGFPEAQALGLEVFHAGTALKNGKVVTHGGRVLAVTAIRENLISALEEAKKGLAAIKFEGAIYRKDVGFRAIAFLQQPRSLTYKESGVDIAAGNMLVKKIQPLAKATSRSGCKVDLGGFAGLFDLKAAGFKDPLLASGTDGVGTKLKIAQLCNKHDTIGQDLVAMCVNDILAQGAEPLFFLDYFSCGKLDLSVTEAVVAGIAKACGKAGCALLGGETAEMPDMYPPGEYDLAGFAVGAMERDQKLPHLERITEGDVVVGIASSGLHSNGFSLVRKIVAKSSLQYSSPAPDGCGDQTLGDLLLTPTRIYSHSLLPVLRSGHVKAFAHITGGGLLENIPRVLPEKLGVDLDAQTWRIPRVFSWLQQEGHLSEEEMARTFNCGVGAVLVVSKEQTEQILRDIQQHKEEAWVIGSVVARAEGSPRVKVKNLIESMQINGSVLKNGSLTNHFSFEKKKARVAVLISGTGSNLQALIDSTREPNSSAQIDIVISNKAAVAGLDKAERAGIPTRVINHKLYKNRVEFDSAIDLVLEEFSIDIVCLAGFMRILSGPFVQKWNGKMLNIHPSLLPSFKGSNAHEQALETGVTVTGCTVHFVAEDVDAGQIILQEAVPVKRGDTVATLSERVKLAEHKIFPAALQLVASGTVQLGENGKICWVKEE
Method in brief: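 In situ assay in KB cells. Cells were exposed to a range of drug concentrations with [14C]glycine for 16 h under proliferation-assay conditions, with azaserine present. Radiolabelled metabolites were extracted and separated on anion exchange columns, and [14C]formyl GAR quantified. Mean ±SE of three experiments.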

KB [3] = assay: Antiproliferative activity against human KB cells expressing FRalpha/PCFT/RFC assessed as cell growth inhibition after 96 hrs by CellTiter-Blue assay in presence of 200 nM folic acid; type: functional, cell-based
KB [4] = assay: Antiproliferative activity against human KB cells expressing FRalpha/PCFT/RFC assessed as cell growth inhibition after 96 hrs by CellTiter-Blue assay; type: functional, cell-based
R2 [5] = assay: Cytotoxicity against Chinese hamster R2 cells transfected with empty PCDNA3 assessed as cell growth inhibition after 96 hrs by CellTiter-Blue assay; type: cell-based, Cricetulus griseus
[6] = molecular target: T2, Trifunctional purine biosynthetic protein adenosine-3 (Homo sapiens) (UniProt P22102); assay: Inhibition of GARFTase in human KB cells expressing FRalpha/PCFT/RFC assessed as cell growth inhibition after 96 hrs by CellTiter-Blue assay in presence of adenosine; type: cell-based
T2 sequence (whole entry): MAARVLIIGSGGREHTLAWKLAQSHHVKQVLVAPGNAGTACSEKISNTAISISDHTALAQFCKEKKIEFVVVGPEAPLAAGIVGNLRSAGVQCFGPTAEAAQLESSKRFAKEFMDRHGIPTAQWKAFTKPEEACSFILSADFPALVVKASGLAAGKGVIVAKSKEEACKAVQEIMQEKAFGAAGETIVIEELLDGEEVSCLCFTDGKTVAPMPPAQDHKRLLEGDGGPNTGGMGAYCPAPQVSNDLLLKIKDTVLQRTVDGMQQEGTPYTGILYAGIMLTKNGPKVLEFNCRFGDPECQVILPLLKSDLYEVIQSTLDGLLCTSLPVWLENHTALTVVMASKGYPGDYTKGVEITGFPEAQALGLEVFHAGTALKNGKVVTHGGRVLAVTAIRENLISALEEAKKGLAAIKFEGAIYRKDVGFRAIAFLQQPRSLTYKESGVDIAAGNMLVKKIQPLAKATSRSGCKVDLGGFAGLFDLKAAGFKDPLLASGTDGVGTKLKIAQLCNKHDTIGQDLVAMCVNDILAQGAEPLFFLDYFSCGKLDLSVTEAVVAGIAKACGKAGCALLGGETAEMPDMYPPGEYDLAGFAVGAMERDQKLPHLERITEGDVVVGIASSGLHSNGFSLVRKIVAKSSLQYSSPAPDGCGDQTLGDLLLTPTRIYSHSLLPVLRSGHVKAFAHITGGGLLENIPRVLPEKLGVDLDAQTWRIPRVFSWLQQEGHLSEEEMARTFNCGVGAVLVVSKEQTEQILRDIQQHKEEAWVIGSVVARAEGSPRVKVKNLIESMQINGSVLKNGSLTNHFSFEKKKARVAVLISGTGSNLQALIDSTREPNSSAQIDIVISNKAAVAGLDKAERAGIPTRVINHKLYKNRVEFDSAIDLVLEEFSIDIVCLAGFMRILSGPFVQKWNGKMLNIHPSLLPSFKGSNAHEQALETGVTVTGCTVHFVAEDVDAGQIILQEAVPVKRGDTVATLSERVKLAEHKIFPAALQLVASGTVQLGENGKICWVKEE

[7] = molecular target: T2, Trifunctional purine biosynthetic protein adenosine-3 (Homo sapiens); assay: Inhibition of GARFTase in human KB cells expressing FRalpha/PCFT/RFC assessed as cell growth inhibition after 96 hrs by CellTiter-Blue assay in presence of AICA; type: cell-based
[8] = molecular target: T1, Trifunctional purine biosynthetic protein adenosine-3; assay: Inhibition of human recombinant His-tagged GARFTase assessed as formation of 5,8-dideazafolate from 10-formyl-5,80-dideazafolic acid measured every 15 secs over 20 mins by spectrophotometric analysis
R2 [9] = assay: Cellular uptake in PCFT-null Chinese hamster R2 cells at 0.5 uM at 37 degC at pH 5.5 measured over 2 mins; type: ADME, cell-based, Cricetulus griseus; conditions: r2, pH 5.5, 2 min
Method in brief: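 R2/PCFT4 or PCFT-null R2 CHO cells were grown in suspension from spinner flasks. Uptake of 0.5 μM [3H]drug measured over 2 min at 37 °C in MES-buffered saline pH 5.5, with or without 10 μM unlabeled competitor. Uptake was quenched with ice-cold DPBS and cells solubilised in NaOH. Results are pmol/mg protein, mean ±SEM of three experiments.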

[10] = molecular target: T3, Proton-coupled folate transporter (Homo sapiens) (UniProt Q96NT5); assay: Binding affinity to human PCFT expressed in Chinese hamster R2/PCFT4 cells assessed as intracellular drug transport rate at 37 degC at pH 6.8 measured over 2 mins by Lineweaver-Burk plot analysis; type: cell-based
T3 sequence (whole entry): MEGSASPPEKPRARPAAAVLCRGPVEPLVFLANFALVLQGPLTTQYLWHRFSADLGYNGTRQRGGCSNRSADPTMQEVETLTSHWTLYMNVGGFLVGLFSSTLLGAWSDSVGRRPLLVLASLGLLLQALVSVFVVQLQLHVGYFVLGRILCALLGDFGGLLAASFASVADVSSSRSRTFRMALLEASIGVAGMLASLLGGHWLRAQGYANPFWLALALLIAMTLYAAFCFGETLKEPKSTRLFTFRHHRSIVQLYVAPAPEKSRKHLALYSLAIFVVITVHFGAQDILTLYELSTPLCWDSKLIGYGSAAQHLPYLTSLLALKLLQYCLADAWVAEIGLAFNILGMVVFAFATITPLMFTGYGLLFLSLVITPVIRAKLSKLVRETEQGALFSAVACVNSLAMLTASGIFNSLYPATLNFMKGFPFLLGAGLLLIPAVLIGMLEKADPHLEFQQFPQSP
Method in brief: (§1)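 R2/PCFT4 CHO cells were grown as monolayers, transferred to spinner flasks, and used as suspensions (5–10 × 10⁷ cells). Uptake was quenched with ice-cold DPBS and cells were NaOH-solubilized. Results are pmol/mg protein; Kt and Vmax come from Lineweaver–Burke plots.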

[11] = molecular target: T3, Proton-coupled folate transporter (Homo sapiens); assay: Binding affinity to human PCFT expressed in Chinese hamster R2/PCFT4 cells assessed as intracellular drug transport rate at 37 degC at pH 5.5 measured over 2 mins by Lineweaver-Burk plot analysis; type: cell-based; method in brief: as §1
[12] = molecular target: T3, Proton-coupled folate transporter (Homo sapiens); assay: Binding affinity to human PCFT expressed in Chinese hamster R2/PCFT4 cells assessed as cell growth inhibition after 96 hrs by CellTiter-Blue assay in presence of 200 nM folic acid; type: cell-based
Method in brief: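 Human-PCFT-transfected R2 CHO cells, precultured with G418, were plated at ~2500–5000 cells/well across a range of drug concentrations. Medium was folate-free RPMI 1640 (pH 7.2) with 25 nM LCV and 10% dialyzed FBS. Parallel wells received 200 nM folic acid. Incubated up to 96 h, then read with CellTiter Blue fluorescence (ex 560/em 590 nm).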

[13] = molecular target: T2, Trifunctional purine biosynthetic protein adenosine-3 (Homo sapiens); assay: Inhibition of GARFTase in human KB cells expressing FRalpha/PCFT/RFC assessed as cell growth inhibition after 96 hrs by CellTiter-Blue assay in presence of thymidine; type: cell-based
[14] = molecular target: Folate receptor beta (Homo sapiens) (UniProt P14207); assay: Displacement of [3H]-folic acid from human FRbeta expressed in Chinese hamster D4 cells after 15 mins relative to folic acid; type: cell-based
Method in brief: (§2)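 Competitive binding to surface folate receptor on RT16 (FRα) or D4 (FRβ) CHO cells. Cells were acid-washed (pH 3.5) to strip bound folate, then incubated in HEPES-buffered saline pH 7.4 with 50 nM [3H]folic acid plus unlabeled ligand (0–1000 nM) for 15 min at 0 °C. Bound label was normalised to protein. Affinity is the inverse molar ratio for 50% displacement, with folic acid set to 1. Mean of 4–10 experiments ±SE.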

[15] = molecular target: Folate receptor alpha (Homo sapiens) (UniProt P15328); assay: Displacement of [3H]-folic acid from human FRalpha expressed in Chinese hamster RT16 cells after 15 mins relative to folic acid; type: cell-based; method in brief: as §2
Folate receptor alpha (Homo sapiens), sequence (P15328 25-234 limits assumed): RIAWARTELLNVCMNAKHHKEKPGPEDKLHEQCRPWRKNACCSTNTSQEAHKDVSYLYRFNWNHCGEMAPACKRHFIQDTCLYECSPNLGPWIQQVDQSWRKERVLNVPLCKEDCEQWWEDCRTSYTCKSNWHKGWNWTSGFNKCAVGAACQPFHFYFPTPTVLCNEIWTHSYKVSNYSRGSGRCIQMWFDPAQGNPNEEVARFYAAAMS

Folate receptor beta (Homo sapiens), sequence (P14207 17-230 limits assumed): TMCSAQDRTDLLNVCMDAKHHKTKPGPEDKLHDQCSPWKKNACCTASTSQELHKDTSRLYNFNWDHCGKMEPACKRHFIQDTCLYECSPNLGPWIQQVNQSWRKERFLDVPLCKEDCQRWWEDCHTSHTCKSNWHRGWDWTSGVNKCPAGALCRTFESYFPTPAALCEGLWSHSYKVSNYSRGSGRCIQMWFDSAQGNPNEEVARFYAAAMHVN

## Nc1nc(N)c2c(CCCc3cc(C(=O)N[C@@H](CCC(=O)O)C(=O)O)cs3)coc2n1
R2 [1]
  pIC50: < 6.00
[2]
  pIC50: 7.00
KB [3]
  pIC50: < 6.00
KB [4]
  pIC50: 7.15
R2 [5]
  pIC50: < 6.00
[6]
  inhibition: inactive
[7]
  inhibition: inactive
[8]
  pKi: 5.19

## Nc1nc2[nH]cc(CCc3ccc(C(=O)N[C@@H](CCC(=O)O)C(=O)O)cc3)c2c(=O)[nH]1 [PEMETREXED]
R2 [9]
  Drug uptake: Not Active
[10]
  K: 0.27 µM
[11]
  K: 0.044 µM

## Nc1nc2[nH]c(CCCc3csc(C(=O)N[C@@H](CCC(=O)O)C(=O)O)c3)cc2c(=O)[nH]1
R2 [1]
  pIC50: 6.45
[2]
  pIC50: 8.62
KB [3]
  pIC50: 6.47
[12]
  Activity: Active
KB [4]
  pIC50: 9.77
R2 [5]
  pIC50: < 6.00
[13]
  inhibition: Active
[14]
  Activity: 35%
[6]
  inhibition: inactive
[15]
  Activity: 60%
[7]
  inhibition: inactive
[8]
  pKi: 7.89

From ChEMBL document CHEMBL3627626, “6-Substituted Pyrrolo[2,3-d]pyrimidine Thienoyl Regioisomers as Targeted Antifolates for Folate Receptor α and the Proton-Coupled Folate Transporter in Human Tumors” (J Med Chem, 2015)
